cardiac RTF act – cardiac RTF calcium sensitization; activation, % at 7.2 µM; AID 493008; IANBD-labeled TnC RTF fluorescence at EC20 calcium; 0% EC20 calcium, 100% full calcium; P19429+P45379; actives 0.24% (n = 340,000);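 active = activation above the mean over all tested compounds plus 3 SD, cut at about 30% in these data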;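 note: rise in fluorescence read as greater calcium sensitivity of cardiac thin filaments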
LANA DNA inh – blocks KSHV LANA C-terminal domain binding to DNA; inhibition, % at 9 µM; MBP-C-LANA/FAM-LBS DNA binding, fluorescence polarization; actives 0.078% (n = 340,000);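 active = highest replicate inhibition at or above 60% at 9 µM, even if other replicates fall short; inactive = all replicates below 60% inhibition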;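 note: 0% = neutral control wells and 100% = 4 µM acridine orange control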
CAL PDZ FP-1 – blocks peptide binding to the human CAL PDZ domain. Q9HD26. purified CAL PDZ, TMR-peptide fluorescence polarization, 1 h. inhibition, % at 24.9 µM. actives 0.92% (n = 300,000). AID 602252;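 active = mean inhibition of at least 30% with at least half of replicates also reaching 30%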;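 note: 0% = DMSO neutral control and 100% = excess unlabeled competitor peptide PRC23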
CAL PDZ FP-2 – blocks peptide binding to human CAL PDZ domain; actives 0.02% (n = 330,000); inhibition, % at 20 µM; AID 504414; Q9HD26; purified CAL PDZ, TMR-peptide fluorescence polarization, 1 h;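 active = highest replicate inhibition of at least 40%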;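 note: plate controls were DMSO neutral control wells for no effect and unlabeled competitor peptide control wells for full effect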
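material = purified tagged CAL PDZ domain construct (CerCALP) | buffer or medium = sodium phosphate/NaCl buffer pH 7.4 with TCEP, IgG, Thesit | reagent = TMR-labelled reporter peptide T*-PRC34 bound in PDZ groove | incubation = 1 h room-temperature incubation prior to read | measured by = fluorescence polarization (mP) | evaluation = percent inhibition from loss of millipolarization | control set = unlabelled peptide and DMSO controls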
RTF Ca sens inh – cardiac RTF calcium desensitization; P19429+P45379; IANBD-labeled cardiac RTF, Ca2+ fluorescence; inhibition, % at 7.15 µM; actives 0.12% (n = 340,000); AID 493244;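 active = inhibition above the mean inhibition of all tested compounds plus 3 SD, cut at about 17% in these data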;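 note: assay run at fixed EC70 calcium of 1.6 mM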
Keap1-Nrf2 PPI – disrupts human Keap1 binding to Nrf2 peptide. Keap1 Kelch-Nrf2 peptide fluorescence polarization, 1536-well. inhibition, % at 9.4 µM. Q14145. actives 0.15% (n = 340,000); in the data active = inhibition above about 12%;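 note: human Keap1 Kelch domain with fluorescein labeled Nrf2 9mer peptide probe; 0% = neutral control wells and 100% = peptide positive control; higher means more block of Keap1 binding to Nrf2 peptide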
Target sequence (Q14145 whole entry, looked up, the tested form may be a part): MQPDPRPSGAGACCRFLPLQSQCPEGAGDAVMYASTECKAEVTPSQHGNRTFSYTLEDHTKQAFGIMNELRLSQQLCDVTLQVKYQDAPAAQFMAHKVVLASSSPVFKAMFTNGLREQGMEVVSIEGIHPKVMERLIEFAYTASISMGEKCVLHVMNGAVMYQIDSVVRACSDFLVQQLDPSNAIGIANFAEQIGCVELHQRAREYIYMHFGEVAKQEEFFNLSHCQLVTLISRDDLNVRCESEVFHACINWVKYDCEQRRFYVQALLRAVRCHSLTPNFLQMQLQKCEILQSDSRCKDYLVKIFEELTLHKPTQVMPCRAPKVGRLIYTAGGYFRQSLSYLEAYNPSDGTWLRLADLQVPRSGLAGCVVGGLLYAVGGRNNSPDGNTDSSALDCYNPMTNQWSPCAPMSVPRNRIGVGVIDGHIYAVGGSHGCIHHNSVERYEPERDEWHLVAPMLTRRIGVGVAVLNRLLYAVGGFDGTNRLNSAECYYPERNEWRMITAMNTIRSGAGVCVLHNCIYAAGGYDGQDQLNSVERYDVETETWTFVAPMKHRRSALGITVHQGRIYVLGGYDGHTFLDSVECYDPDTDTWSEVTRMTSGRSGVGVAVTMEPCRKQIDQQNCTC
Keap1 Kelch bind – binders of human Keap1 Kelch domain; max delta Tm, degrees C; Keap1 Kelch thermal shift, delta Tm; hits give high values; shares compounds with Keap1-Nrf2 PPI; actives 8% (n = 400); in the data active = max delta Tm above about 0.48 degrees C
Sypro dye melt – counter-screen for Keap1 thermal shift hits: dye-only artifacts. shares compounds with Keap1-Nrf2 PPI. Sypro Orange dye-only thermal melt, no protein, delta Tm; top dose 26 µM. delta Tm, degrees C (no concentration beside the values). 140 tested, under 10 active;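 active = at highest dose tested, delta Tm positive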
Starred values were filed as active, the others as inactive; i = inactive; . = no result shown; + = active, no number. This is a sample that favours compounds with a hit; in the whole collection about 1.3% have one here.

SMILES	cardiac RTF act	LANA DNA inh	CAL PDZ FP-1	CAL PDZ FP-2	RTF Ca sens inh	Keap1-Nrf2 PPI	Keap1 Kelch bind	others
O=C1C(Cl)=C(NS(=O)(=O)c2ccc([N+](=O)[O-])cc2)C(=O)c2ccccc21	-2	-2	-7	1	10	20*	0.76*
COc1cc2[nH]c(=O)n(C3CCCCC3)c(=O)c2cc1OC	4	0	-2	-1	1	-1	.
CCCCCC(=O)N1CCCC1	2	-2	-3	0	-2	16*	-0.08	Sypro dye melt=-23
[O-][n+]1nc2ccccc2c2ccccc21	0	2	-1	-2	-13	-6	.
CCOC(=O)c1ccc2ncc(C(=O)OCC)c(NCCN(C)C)c2c1	10	14	.	-1	-26	14*	-0.11	Sypro dye melt=-23
Nc1ccc2c3c(cccc13)C(=O)N(c1ccccc1)C2=O	972*	19	-1	0	i	31*	-0.06
O=C(CSc1nnnn1-c1cccc2ccccc12)Nc1ccc(C(=O)O)cc1	-7	-1	-4	0	-2	-2	.
O=C1c2ccccc2C(=O)c2c1ccc(O)c2O	9	22	1	1	-16	13*	0.08
Cc1ccc(-c2noc(C3CCCN(C(=O)c4ccc(C(C)(C)C)cc4)C3)n2)o1 (centres undefined)	-6	0	-3	0	12	-4	.
Cc1ccc(CSc2nnc(SCC(=O)N/N=C/C=C/c3ccco3)s2)cc1	1	2	-3	-2	3	-2	.
CCCN(CCC)S(=O)(=O)c1ccc(C(=O)OCCN2C(=O)c3cccc4c(N5CCOCC5)ccc(c34)C2=O)cc1	52*	64	-5	0	-29	39*	-0.08	Sypro dye melt=-4
O=C(CSc1nc(-c2ccc(F)cc2)nc2c1Cc1ccccc1O2)Nc1ccc(C(=O)O)cc1	-17	0	-12	-5	12	3	.
COC(=O)[C@@H](NC(=O)N1CCN(C(=O)C2COc3ccccc3O2)CC1)C(C)C (some centres undefined)	7	-1	-3	-2	-1	3	.
Cc1ccc(CCN2CC(C(=O)NCCCN3CCC(C)CC3)CC2=O)cc1 (centres undefined)	-1	-2	-2	-1	0	1	.
COc1ccc(N=Nc2nc3ccc(Br)cc3n2C)cc1	132*	70*	23	-1	-272	48*	-0.14
Cc1cc(Cl)ccc1C(=O)C1CCCN(C(=O)c2cnn(C(C)C)c2)C1 (centres undefined)	-1	-2	-1	-3	1	-2	.
Cc1oc2cc(O)ccc2c(=O)c1-c1nncn1-c1ccccc1	13	49	1	-1	-32	25*	0.11	Sypro dye melt=-22
C/C(=N/Nc1ccccc1C(=O)O)c1cccs1	-1	.	.	-1	-5	74*	-0.04	Sypro dye melt=-27
CCOCCCn1c(=NC(=O)c2cccs2)c(C#N)cc2c(=O)n3ccccc3nc21	10	30	1	-1	-21	23*	-0.12
c1ccc2[nH]c3cc4ncnc4cc3nc2c1	58*	75*	-1	-2	-48	35*	0
O=C(/C=C/c1ccccc1Cl)NCCCn1ccnc1	2	19	.	0	-10	38*	-0.01
COc1ccccc1C(=O)NCCC(=O)NC1CCCCCC1	-3	-1	.	0	-7	-2	.
O=C1C(Cl)=C(N2CCCC2)C(=O)N1c1ccccc1F	3	2	-2	0	-3	-4	.
Cc1cc(C)n2c(SCC(=O)Nc3ccccc3C#N)nnc2n1	0	1	-6	0	-2	-4	.
Cn1ccnc1Sc1cc(NCCCO)c([N+](=O)[O-])c2nonc12	2	1	-1	1	-3	13*	-0.01
O=C1c2cccc3c(N4CCCCC4)ccc(c23)C(=O)N1c1ccccc1O	73*	41	.	-1	-118	16*	-0.13
O=C1CN(S(=O)(=O)c2ccc(F)cc2)CCN1	-1	1	4	0	-2	1	.
O=C(CN1CCN(C(=O)CNC(=O)c2ccc3c(c2)OCO3)CC1)Nc1ccc(F)cc1	10	.	.	0	-24	62*	-0.08

Screening data: PubChem BioAssay, several laboratories
